According to ChEMBL document CHEMBL1629449, “Structure-based design, synthesis, and pharmacological evaluation of 3-(aminoalkyl)-5-fluoroindoles as myeloperoxidase inhibitors” (J Med Chem, 2010):

These compounds were tested against T1, Myeloperoxidase (Homo sapiens) (UniProt P05164) (assay: Inhibition of recombinant MPO assessed as rate of electron donation to MPO redox intermediate compound II by sequential mixing stopped flow spectroscopy).
T1 sequence (whole entry): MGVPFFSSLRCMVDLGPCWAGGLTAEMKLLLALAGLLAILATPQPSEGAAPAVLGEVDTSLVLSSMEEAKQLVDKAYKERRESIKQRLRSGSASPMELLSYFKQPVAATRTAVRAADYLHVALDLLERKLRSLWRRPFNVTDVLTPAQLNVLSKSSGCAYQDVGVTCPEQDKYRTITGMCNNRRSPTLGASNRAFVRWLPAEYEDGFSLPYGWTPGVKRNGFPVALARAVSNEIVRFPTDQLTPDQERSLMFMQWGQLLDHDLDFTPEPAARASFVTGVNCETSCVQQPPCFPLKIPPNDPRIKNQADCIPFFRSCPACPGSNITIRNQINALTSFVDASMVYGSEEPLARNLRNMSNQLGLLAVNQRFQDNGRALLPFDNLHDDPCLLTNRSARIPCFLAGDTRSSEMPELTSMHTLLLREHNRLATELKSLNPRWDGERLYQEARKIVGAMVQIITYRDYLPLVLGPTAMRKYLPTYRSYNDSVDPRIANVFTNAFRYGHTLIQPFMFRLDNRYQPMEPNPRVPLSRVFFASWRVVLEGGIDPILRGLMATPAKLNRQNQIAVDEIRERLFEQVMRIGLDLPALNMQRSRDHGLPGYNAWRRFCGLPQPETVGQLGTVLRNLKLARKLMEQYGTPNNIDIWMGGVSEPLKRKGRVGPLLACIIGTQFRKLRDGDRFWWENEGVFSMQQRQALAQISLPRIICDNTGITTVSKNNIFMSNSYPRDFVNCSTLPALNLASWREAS
Outline: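 Stopped-flow at pH 7.4, 25 °C, in 200 mM phosphate buffer. Each kobs is the mean of at least three determinations. The second-order rate constant was taken as the slope of kobs versus substrate concentration.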

`NCCCCc1c[nH]c2ccc(F)cc12` and `NCCCCCc1c[nH]c2ccc(F)cc12` are within 1.5-fold of each other in Activity: 360 M⁻¹ s⁻¹ for the first, 506 M⁻¹ s⁻¹ for the second.

The compounds below were run against T2, Myeloperoxidase (Homo sapiens, UniProt P05164) (assay: Inhibition of recombinant MPO mediated taurine chlorination by microplate reader method).
T2 sequence (P05164 whole entry): T1 sequence (whole entry)
Type: single protein
Outline: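 Recombinant MPO (40 nM) was incubated with taurine (15 mM) in pH 7.4 phosphate buffer (10 mM/300 mM NaCl) with compound up to 20 μM at 37 °C. The reaction was started with H2O2 (100 μM) and stopped with catalase after 5 min. Taurine chloramine was read with thionitrobenzoic acid at 412 nm. The no-H2O2 control was set as 100% inhibition. IC50 is the mean ± SD of 3 independent experiments.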

First: CCCNCCCc1c[nH]c2ccc(F)cc12
Second: CCCCNCCCc1c[nH]c2ccc(F)cc12
The IC50 of the first is 8.8-fold lower: 170 nM for the first, 1500 nM for the second. The first is the more potent here.

Compared with `NCc1c[nH]c2ccc(F)cc12`, `CNCCc1c[nH]c2ccc(F)cc12` is 4.5-fold lower in IC50: 900 nM for the first, 200 nM for the second. The second is the more potent here.

Compared with `CCN(CC)Cc1c[nH]c2ccc(F)cc12`, `CCN(CC)CCCc1c[nH]c2ccc(F)cc12` is 1.8-fold higher in IC50: 200 nM for the first, 350 nM for the second.

`CCCCNCCc1c[nH]c2ccc(F)cc12` and `CCCNCCc1c[nH]c2ccc(F)cc12` are within 1.5-fold of each other in IC50: 1030 nM for the first, 800 nM for the second.

`CCNCCc1c[nH]c2ccc(F)cc12` and `CCNCCCc1c[nH]c2ccc(F)cc12` are the same in IC50: 300 nM for the first, 300 nM for the second.

First: CN1CCN(Cc2c[nH]c3ccc(F)cc23)CC1
Second: CN1CCN(CCc2c[nH]c3ccc(F)cc23)CC1
The IC50 of the first is 5-fold higher: 1000 nM for the first, 200 nM for the second.

`Fc1ccc2[nH]cc(CCCN3CCCC3)c2c1` and `CN1CCN(CCCc2c[nH]c3ccc(F)cc23)CC1` are within 1.5-fold of each other in IC50: 320 nM for the first, 350 nM for the second.

`CNCCCc1c[nH]c2ccc(F)cc12` was tested, and the IC50 was 200 nM.

These compounds were tested against T2, Myeloperoxidase (assay: Inhibition of recombinant MPO mediated LDL oxidation using MPO/Cl-/H2O2 system).
Outline: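 LDL was isolated from human plasma by ultracentrifugation. It was oxidised at 37 °C in PBS pH 7.2 with MPO (1 μg/mL), LDL (1000 μg/mL), HCl (4 mM), H2O2 (100 μM) and test drug, final concentrations. The reaction was stopped after 5 min on ice. Oxidised LDL was detected by ELISA with Mab AG9 (A405). Most IC50s came from three concentrations (1000, 100, 50 nM).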

Compared with `NCCCCc1c[nH]c2ccc(F)cc12`, `NCCCCCc1c[nH]c2ccc(F)cc12` is 2.4-fold lower in IC50: 12 nM for the first, 5 nM for the second. The second is the more potent here.

First: CCCNCCCc1c[nH]c2ccc(F)cc12
Second: CCCCNCCCc1c[nH]c2ccc(F)cc12
The IC50 of the first is 20-fold higher: 340 nM for the first, 17 nM for the second.

First: NCc1c[nH]c2ccc(F)cc12
Second: NCCc1c[nH]c2ccc(F)cc12
The IC50 of the first is higher: > 1000 nM for the first, 940 nM for the second. The second is the more potent here.

`NCCCCCCc1c[nH]c2ccc(F)cc12` and `NCCCc1c[nH]c2ccc(F)cc12` are within 1.5-fold of each other in IC50: 580 nM for the first, 650 nM for the second.

`CCN(CC)CCc1c[nH]c2ccc(F)cc12` and `CCN(CC)CCCc1c[nH]c2ccc(F)cc12` are within 1.5-fold of each other in IC50: 510 nM for the first, 390 nM for the second.

First: CCN(CC)Cc1c[nH]c2ccc(F)cc12
Second: CN(C)CCc1c[nH]c2ccc(F)cc12
The IC50 of the first is higher: > 1000 nM for the first, 580 nM for the second. The second is the more potent here.

Compared with `CCCCNCCc1c[nH]c2ccc(F)cc12`, `CCCNCCc1c[nH]c2ccc(F)cc12` is 1.8-fold higher in IC50: 250 nM for the first, 460 nM for the second. The first is the more potent here.

Compared with `CCNCCc1c[nH]c2ccc(F)cc12`, `CCNCCCc1c[nH]c2ccc(F)cc12` is 4.5-fold lower in IC50: 850 nM for the first, 190 nM for the second.

Going from `CN1CCN(Cc2c[nH]c3ccc(F)cc23)CC1` to `CN1CCN(CCc2c[nH]c3ccc(F)cc23)CC1`, the IC50 falls from > 1000 nM to 650 nM.

Going from `Fc1ccc2[nH]cc(CCCN3CCCC3)c2c1` to `Fc1ccc2[nH]cc(CCN3CCCC3)c2c1`, the IC50 rises from 210 nM to 1030 nM (4.9-fold). The first is the more potent here.

Compared with `CN1CCN(CCCc2c[nH]c3ccc(F)cc23)CC1`, `CNCCCc1c[nH]c2ccc(F)cc12` is 12-fold lower in IC50: 310 nM for the first, 26 nM for the second. The second is the more potent here.

First: CN(C)CCCc1c[nH]c2ccc(F)cc12
Second: CNCCc1c[nH]c2ccc(F)cc12
The IC50 of the first is 13-fold lower: 49 nM for the first, 650 nM for the second. The first is the more potent here.

What follows are compounds tested against T1, Myeloperoxidase (Homo sapiens) (assay: Inhibition of recombinant MPO assessed as rate of electron donation to MPO redox intermediate compound I by sequential mixing stopped flow spectroscopy).
Outline: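 Stopped-flow kinetics at pH 7.4, 25 °C, in 200 mM phosphate buffer with 2% (v/v) organic solvent. Purified MPO (purity index at least 0.86) at 8 μM was premixed with 80 μM H2O2. Each kobs is the mean of at least three determinations. k3 was taken as the slope of kobs versus substrate concentration.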

Compared with `NCCCCc1c[nH]c2ccc(F)cc12`, `NCCCCCc1c[nH]c2ccc(F)cc12` is lower in Activity: 1.1 ×10⁷ /M/s for the first, 1 ×10⁷ /M/s for the second.
